≈ marks a conversion by molar mass, not a printed value. Calls of active or inactive are those of the source. No cut-off for these calls is given here.
What was measured:
[1] = tested on: Mycobacterium tuberculosis; assay: Bactericidal activity against non-replicating Mycobacterium tuberculosis CDC1551 expressing tdTomato infected in mouse J774A.1 cells at 2 times MIC up to 72 hrs by DAPI staining based fluorescence microscopic method; type: functional, organism-based
How it was run: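 J774A.1 macrophages are seeded at 1×10^5 cells/well in chamber slides and infected with tdTomato-expressing Mtb CDC1551 at MOI ≈10. […] Imaging is by fluorescence confocal microscopy.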

[2] = tested on: Mycobacterium tuberculosis; assay: Antibacterial activity against Mycobacterium tuberculosis; type: functional; conditions: read-out: MIC100
How it was run: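 Mtb H37Rv grown in 7H9/OADC at 37 °C with shaking to OD600 0.5. The 0.5-OD culture is exposed aerobically to serial dilutions for 15 days at 37 °C. Resazurin (0.02% stock) is then added for 4 h at 37 °C with shaking.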

Vero = assay: Cytotoxicity against African green monkey Vero cells assessed as reduction in cell viability after 72 hrs by MTT assay; type: cell-based; conditions: Chlorocebus sabaeus
How it was run: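 Vero cells were grown in complete EMEM with 10% FBS and exposed for 72 h to 0.78–200 µg/mL. The medium was then swapped for phenol-red-free EMEM and MTT was added. Formazan absorbance was read at 570 nm to give IC50.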

[3] = Selectivity index, ratio of IC50 for African green monkey Vero cells to MIC100 for replicating Mycobacterium tuberculosis H37Rv by MABA; type: toxicity; conditions: read-out: Selectivity Index
How it was run: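 Vero cells are cultured in EMEM with 10% FBS and exposed for 72 h to 0.78–200 µg/mL. Medium is switched to phenol-red-free EMEM, MTT is added, and formazan is read at 570 nm to give IC50. The selectivity index is Vero IC50 divided by the MABA MIC.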

Escherichia coli [4] = assay: Inhibition of protein translation/transcription in Escherichia coli S30 cell extract using circular DNA with pBESTluc after 60 mins by luciferase reporter gene assay; type: functional; conditions: 1 h
How it was run: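 E. coli S30 circular-DNA coupled transcription/translation kit with the pBESTluc template (firefly luciferase under the tac promoter). S30 extract, amino acids and premix are combined with compound in DMSO, and the reaction is started with DNA. Incubation is 60 min at 37 °C, stopped on ice, then luciferase luminescence is read.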

[5] = tested on: Mycolicibacterium smegmatis; assay: Antibacterial activity against Mycobacterium smegmatis ATCC 607 incubated for 48 hrs under aerobic condition by MABA; type: functional; conditions: ATCC 607, 48 h, read-out: MIC100
How it was run: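 Mid-log culture at OD 0.5 was incubated with serial dilutions aerobically at 37 °C for 48 h. Resazurin was then added from a 0.08% stock for 1 h. MIC100 was the lowest concentration that stayed blue; absorbance was also read at 570/600 nm.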

Staphylococcus aureus [6] = assay: Antibacterial activity against Staphylococcus aureus BAA 1683 incubated for 24 hrs under aerobic condition by MABA; type: functional; conditions: BAA 1683, 24 h, read-out: MIC100
How it was run: (§1)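 Mid-log cultures at OD 0.5 were exposed to serial dilutions under aerobic conditions at 37 °C for 24 h. Resazurin was then added from a 0.08% stock for 1 h. MIC100 was the lowest concentration where the dye stayed blue (pink means growth). Absorbance was also read at 570 and 600 nm.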

Staphylococcus aureus [7] = assay: Antibacterial activity against Staphylococcus aureus BAA 44 incubated for 24 hrs under aerobic condition by MABA; type: functional; conditions: BAA 44, 24 h, read-out: MIC100; how it was run: as §1
Enterococcus faecalis = assay: Antibacterial activity against Enterococcus faecalis ATCC 19433 incubated for 24 hrs under aerobic condition by MABA; type: functional; conditions: ATCC 19433, 24 h, read-out: MIC100; how it was run: as §1
Streptococcus pneumoniae = assay: Antibacterial activity against Streptococcus pneumoniae ATCC 6301 incubated for 24 hrs under aerobic condition by MABA; type: functional; conditions: ATCC 6301, 24 h, read-out: MIC100; how it was run: as §1
Klebsiella pneumoniae = assay: Antibacterial activity against Klebsiella pneumoniae ATCC 12019 incubated for 24 hrs under aerobic condition by MABA; type: functional; conditions: ATCC 12019, 24 h, read-out: MIC100; how it was run: as §1
Acinetobacter baumannii = assay: Bactericidal activity against Acinetobacter baumannii ATCC 19606 incubated for 24 hrs under aerobic condition by MABA; type: functional; conditions: ATCC 19606 = CIP 70.34 = JCM 6841, 24 h
Escherichia coli [8] = assay: Bactericidal activity against Escherichia coli ATCC 10798 incubated for 24 hrs under aerobic condition by MABA; type: functional; conditions: ATCC 10798, 24 h
[9] = tested on: Mycobacterium tuberculosis; assay: Bactericidal activity against non-replicating Mycobacterium tuberculosis CDC1551 expressing tdTomato infected in mouse J774A.1 cells at 2 times MIC up to 72 hrs by UV-Visible spectroscopic method; type: functional, organism-based
How it was run: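 J774A.1 macrophages are seeded at […] cells/well in DMEM and incubated overnight at 37 °C. They are infected with saline-washed Mtb CDC1551-tdTomato (10^6 bacteria, MOI ≈10), and extracellular bacteria are washed off with PBS. Treatment is at 2×MIC, with fluorescence emission read at 581 nm at 24, 48, 72 and 96 h. Survivors are confirmed by serial dilution and plating on 7H11.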

[10] = Cmax in Balb/c mouse at 3 mg/kg, iv; type: ADME, organism-based; design: dose 3 mg/kg, route intravenous; conditions: in vivo
How it was run: (§2)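 Single IV dose of 3 mg/kg in BALB/c mice (n = 3). Serum concentration-time data were used to derive t1/2, Cmax and AUC over 0–24 h and to infinity.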

[11] = AUC (0 to infinity) in Balb/c mouse at 3 mg/kg, iv; type: ADME, organism-based; design: dose 3 mg/kg, route intravenous, time infinity; conditions: in vivo; how it was run: as §2
Mus musculus [12] = assay: Oral bioavailability in Balb/c mouse at 30 mg/kg; type: ADME, organism-based; conditions: in vivo
How it was run: (§3)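 Single oral dose of 30 mg/kg in BALB/c mice (n = 6). Serum PK parameters were t1/2, tmax, Cmax and AUC over 0–24 h and to infinity. Oral bioavailability F was calculated against the 3 mg/kg IV dose.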

[13] = Cmax in Balb/c mouse serum at 30 mg/kg, po; type: ADME, organism-based; design: dose 30 mg/kg, route oral; how it was run: as §3
[14] = AUC (0 to 24 hrs) in Balb/c mouse serum at 30 mg/kg, po; type: ADME, organism-based; design: time < 24 hr, dose 30 mg/kg, route oral; how it was run: as §3
[15] = Solubility in water at 10 mg after 24 hrs by HPLC analysis; type: physicochemical
Mus musculus [16] = assay: Toxicity in po dosed Balb/c mouse assessed as effect on health measured for 7 days; type: organism-based; conditions: in vivo, 168 h
[17] = tested on: Mycobacterium tuberculosis; assay: Antibacterial activity against Mycobacterium tuberculosis Erdman infected in Balb/c mouse assessed as reduction in bacterial load in lungs at 200 mg/kg, po for 3 weeks starting from 10 days post infection measured on day 21 post infection; type: functional, Erdman = ATCC 35801
How it was run: (§4)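 Female BALB/c mice, 7–8 weeks old, are aerosol-infected with Mtb Erdman. From day 10 they receive oral gavage in water for three weeks, in groups of 5. Lungs and spleens are harvested at day 21 post-infection and plated for CFU. Efficacy is the log10 reduction in lung burden versus untreated (vehicle) controls.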

[18] = tested on: Mycobacterium tuberculosis; assay: Antibacterial activity against Mycobacterium tuberculosis Erdman infected in Balb/c mouse assessed as reduction in bacterial load in lungs at administered po for 3 weeks starting from 10 days post infection measured on day 21 post infection; type: functional, organism-based; conditions: Erdman = ATCC 35801; how it was run: as §4

CC[C@]1(C)C[C@@H](OC(=O)CSC(C)(C)CNC(=O)[C@H](N)CC(C)C)[C@]2(C)[C@H](C)CC[C@]3(CC[C@@H](O)[C@H]32)[C@@H](C)[C@@H]1O
Activity [1]: Active
MIC [2]: < 6.25 µg/mL
IC50 (Vero): 25 µg/mL (≈ 42.9 µM)
selectivity ratio [3]: 30.1
IC50 (Escherichia coli [4]): 0.09 µg/mL (≈ 0.154 µM)
MIC [5]: 6.25 µg/mL (≈ 10.7 µM)
MIC (Staphylococcus aureus [6]): > 25 µg/mL
MIC (Staphylococcus aureus [7]): > 25 µg/mL
MIC (Enterococcus faecalis): 6.25 µg/mL (≈ 10.7 µM)
MIC (Streptococcus pneumoniae): 25 µg/mL (≈ 42.9 µM)
MIC (Klebsiella pneumoniae): 12.5 µg/mL (≈ 21.4 µM)
MBC (Acinetobacter baumannii): 3.13 µg/mL (≈ 5.37 µM)
MBC (Escherichia coli [8]): > 25 µg/mL
Activity [9]: Active
Cmax [10]: 1910 ng/mL
AUC(0-inf) [11]: 1050 ng·h/mL
F (Mus musculus [12]): 27.6%
Cmax [13]: 2960 ng/mL
AUC(0-t) at 24 h [14]: 2500 ng·h/mL
solubility [15]: 104.7 mg/mL (≈ 180000 µM)
MTD (Mus musculus [16]): > 200 mg/kg
log(activity) [17]: 0.47
Activity [18]: Dose-dependent effect
